This note sets out measurements from ChEMBL document CHEMBL1124828, “Synthesis and antiviral and cytotoxic activity of iodohydrin and iodomethoxy derivatives of 5-vinyl-2'-deoxyuridines, 2'-fluoro-2'-deoxyuridine, and uridine” (J Med Chem, 1990).

Converted amounts (≈) assume the structure as drawn. The source made the active and inactive calls. The calls are words filed in the database; no cut-off is given here.

The subject of assay [1] is Vero. Nature of the assay: Dose to inhibit plaque formation in vero cells infected with herpes simplex virus type-1 (HSV-1,strainJLJ) was determined. Conditions: Chlorocebus sabaeus, read-out: ID50 (the source's name). It counts as functional. In a few lines:
(§1)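 HSV-1 plaque-reduction assay in Vero cell monolayers. After 1-h virus adsorption at 37 °C, cells were overlaid with 1% agarose in E-MEM with 2% FBS containing the compound at 0.1, 1.0 and 10 μg/mL. Neutral red staining followed 4 days at 37 °C in 5% CO2, then plaques were counted. ID50 is the concentration cutting plaque number by 50%. The experiment was run once.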

Another assay is filed under the species Mus musculus. As to the kind of experiment: Percent survival of L1210 cells in suspension was determined after a dose of 10 ug/mL in mouse. It counts as functional. In short, it runs like this: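 L1210 suspension cultures in Fischer's medium with 10% heat-inactivated horse serum, 37 °C, 5% CO2. Compound was added from ethanol, water or ethanol/water at final 50, 10 or 1 μg/mL. Cells were counted by Coulter counter after 48 h. % survival = (T48−T0)/(C48−C0)×100 versus untreated controls, given as mean ± SD (n = 3).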

In another assay the test system is Human alphaherpesvirus 1. As to the kind of experiment: Tested for in vitro anti-HSV-1 activity; active. Type of assay: functional, organism-based.
Assay [2] concerns P388. As to the kind of experiment: In vivo cytotoxicity was determined against P388 mouse leukemia cells, (% treated / control) at 20 mg/kg (ip) administration. It counts as functional. In a few lines:
(§2)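 B6D2F1 mice, six per group, were implanted ip with 10⁶ P388 leukemia cells in 0.2 mL saline on day 0. Compound in saline/ethanol (6:1) was given ip at 20 mg/kg on days 1–5. Mice were followed until death. Mean survival time was compared with saline-treated controls and expressed as % T/C.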

The nature of assay [3]: Inhibition constant was determined for the facilitated transport of [[…]]-thymidine by murine erythrocyte NBMPR-sensitive nucleoside transporter. Type of assay: functional, Mus musculus. In a few lines: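 Murine erythrocytes; facilitated uptake of [3H]thymidine through the NBMPR-sensitive nucleoside transporter. Extracellular [3H]thymidine sampled at various times after exposure and counted by liquid scintillation. Ki taken as the inhibition constant for this transport. Values are generally the mean of two determinations (range), with some n = 1 and the 2'-deoxyuridine reference n = 3.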

The test system of assay [4] is L1210. As to the kind of experiment: In vitro cytotoxicity was determined against L1210 leukemia cell from mouse. The settings on record: read-out: ED50 (the source's name). It counts as functional. In a few lines:
(§3)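 Mouse L1210 cells were grown in suspension in Fischer's medium with 10% heat-inactivated horse serum at 37 °C, 5% CO2, seeded at 10⁵ cells/mL. Compound was added from ethanol, water or ethanol/water at final 50, 25, 10, 5.0, 2.5 and 1 μg/mL. Cells were counted by Coulter counter at 48 h, in triplicate. % survival = (T48−T0)/(C48−C0)×100; ED50 is the 50% survival reduction.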

The subject of assay [5] is P388. As to the kind of experiment: In vivo cytotoxicity was determined against P388 mouse leukemia cells expressed as % treated/control. Type of assay: functional. In a few lines: as §2
Assay [6] concerns Vero. As to the kind of experiment: Dose to inhibit plaque formation in vero cells infected with herpes simplex virus type-1 (HSV-1,strainJLJ) was determined relative to acyclovir; value ranges from 0.1-1.0 ug/mL. Type of assay: functional. Conditions: Chlorocebus sabaeus, read-out: ID50 (the source's name).
The subject of assay [7] is L1210. As to the kind of experiment: Tested for cytotoxicity against murine L1210 cells in vitro; weak cytotoxicity. Type of assay: functional, cell-based. The settings on record: Mus musculus.
Assay [8] has as its system L1210. As to the kind of experiment: In vitro cytotoxicity was determined against L1210 leukemia cells from mouse. It counts as functional. Conditions: read-out: ED50 (the source's name). In short, it runs like this: as §3
Assay [9] concerns Vero. Nature of the assay: Dose to inhibit plaque formation in vero cells infected with herpes simplex virus type 1 (HSV-1,strainJLJ) was determined. Type of assay: functional. The settings on record: Chlorocebus sabaeus, read-out: ID50 (the source's name). In short, it runs like this: as §1

With `COC(CI)c1cn(C2O[C@H](CO)[C@@H](O)[C@H]2O)c(=O)[nH]c1=O` (some centres not stated), the IC50 with Vero [1] was more than 100 µg/mL. The same compound displayed a Survival in the assay filed under Mus musculus of 108%.

`O=c1[nH]c(=O)n([C@H]2C[C@H](O)[C@@H](CO)O2)cc1CCCl`: in the assay with Human alphaherpesvirus 1, the result was Active.

As to `O=c1[nH]c(=O)n([C@H]2C[C@H](O)[C@@H](CO)O2)cc1/C=C/Br`, the result with Human alphaherpesvirus 1 was Active.

As a reminder, the T/C is the result in the treated group divided by that in the control group, in per cent. For the compound `O=c1[nH]cc(F)c(=O)[nH]1` [FLUOROURACIL], in the assay on P388 [2], the T/C is more than 135%.

Broadly, the Ki is the equilibrium dissociation constant of an inhibitor or competing ligand from its target. On to `O=c1[nH]c(=O)n([C@H]2C[C@H](O)[C@@H](CO)O2)cc1C(O)CI` (some centres not stated), for which the inhibition constant Ki in assay [3] is 155 µM. Also, in the assay with Vero [1], the IC50 is more than 10 µg/mL. Also, the EC50 in the assay with L1210 [4] came to 10.5 µg/mL (≈ 26.4 µM). Also, the T/C with P388 [5] is recorded as 98%. Further, the Survival in the assay listed under Mus musculus is given as 52%.

In assay [3], `O=c1nc2c(cn1[C@H]1C[C@H](O)[C@@H](CO)O1)C(O)CO2` (some centres not stated) gave a Ki of 8000 µM. Moreover, in the assay on Vero [1], the IC50 is more than 100 µg/mL. The Survival in the assay filed under Mus musculus turned out to be 103%.

As for `O=c1[nH]c(=O)n(C2O[C@H](CO)[C@@H](O)[C@H]2O)cc1C(O)CI` (some centres not stated), in the assay with Vero [1], the IC50 was more than 100 µg/mL. Further, the Survival in the assay listed under Mus musculus is 87%.

Consider `C=Cc1cn([C@@H]2O[C@H](CO)[C@@H](O)[C@H]2F)c(=O)[nH]c1=O`, for which the IC50 in the assay with Vero [1] was 0.1 µg/mL (≈ 0.367 µM). In the assay filed under Mus musculus, the Survival worked out at 87%.

On to `O=c1[nH]c(=O)n([C@H]2C[C@H](O)[C@@H](CO)O2)cc1C(O)CBr` (some centres not stated), for which the IC50 in the assay on Vero [6] is 1 µg/mL (≈ 2.85 µM). The Cyotoxicity result with L1210 [7] is “weak cytotoxicity”.

In the case of `O=c1[nH]c(=O)n([C@H]2C[C@H](O)[C@@H](CO)O2)cc1/C=C/I`, the Ki in [3] came out at 25 µM. The IC50 in the assay on Vero [1] was less than 0.1 µg/mL.

Take `O=c1[nH]c(=O)n([C@H]2C[C@H](O)[C@@H](CO)O2)cc1C(O)CCl` (some centres not stated): the IC50 in the assay with Vero [6] was 1 µg/mL (≈ 3.26 µM). Moreover, the Cyotoxicity result with L1210 [7] was “weak cytotoxicity”.

Consider `COC(CI)c1cn([C@@H]2O[C@H](CO)[C@@H](O)[C@H]2F)c(=O)[nH]c1=O` (some centres not stated), for which the IC50 in the assay on Vero [1] is more than 100 µg/mL. Moreover, in the assay filed under Mus musculus, the Survival is 97%.

As to `O=c1ccn([C@H]2C[C@H](O)[C@@H](CO)O2)c(=O)[nH]1` [DEOXYURIDINE], in [3], the affinity corresponds to a Ki of 125 µM.

For the compound `O=c1[nH]c(=O)n([C@@H]2O[C@H](CO)[C@@H](O)[C@H]2F)cc1C(O)CI` (some centres not stated), the IC50 in the assay with Vero [1] is more than 100 µg/mL. The same compound gave a Survival in the assay listed under Mus musculus of 93%.

Consider `N[C@@H](Cc1ccc(N(CCCl)CCCl)cc1)C(=O)O` [MELPHALAN], for which the EC50 in the assay on L1210 [8] was determined as 0.15 µg/mL (≈ 0.491 µM).

The compound `COCC(O)c1cn([C@H]2C[C@H](O)[C@@H](CO)O2)c(=O)[nH]c1=O` (some centres not stated) yielded a Ki in assay [3] of 610 µM. Besides, the IC50 in the assay with Vero [1] is more than 10 µg/mL. Besides, the EC50 in the assay on L1210 [4] was 12 µg/mL (≈ 39.7 µM). In addition, the T/C with P388 [5] was found to be 103%. For the same compound, the Survival in the assay listed under Mus musculus was 37%.

Take `Nc1nc2c(ncn2COCCO)c(=O)[nH]1` [ACYCLOVIR]: the IC50 with Vero [9] worked out at 0.01 µg/mL (≈ 0.0444 µM).

`COC(CI)c1cn([C@H]2C[C@H](O)[C@@H](CO)O2)c(=O)[nH]c1=O` (some centres not stated) gave a Ki in [3] of 35 µM. Besides, the IC50 with Vero [1] turned out to be 0.1 µg/mL (≈ 0.243 µM). The EC50 with L1210 [4] was 6 µg/mL (≈ 14.6 µM). Also, the T/C in the assay on P388 [5] stood at 114%. Besides, the Survival in the assay listed under Mus musculus was 42%.

`O=c1[nH]c(=O)n(C2CC(O)C(CO)O2)cc1C(O)C(I)I` (configuration not stated): the Ki in assay [3] was 220 µM. Also, in the assay on Vero [1], the IC50 is more than 10 µg/mL. In the assay on L1210 [4], the EC50 amounted to 0.77 µg/mL (≈ 1.47 µM). The compound further came in with a T/C with P388 [5] of 112%. The same compound showed a Survival in the assay listed under Mus musculus of 2%.

Turning to `COC(CBr)c1cn([C@H]2C[C@H](O)[C@@H](CO)O2)c(=O)[nH]c1=O` (some centres not stated), the IC50 in the assay on Vero [6] amounted to 1 µg/mL (≈ 2.74 µM). Also, the Cyotoxicity entry in the assay with L1210 [7] was “weak cytotoxicity”.
